Among the data in ChEMBL document CHEMBL1134370, “Pharmacophore analysis of the nuclear oxysterol receptor LXRalpha” (J Med Chem, 2001) are EC50, RE and Ki values, retold here.

Each structure is given as a SMILES string.

Assay [1] addresses T1, Oxysterols receptor LXR-alpha (Homo sapiens, UniProt Q13133).
T1 sequence (Q13133 whole entry): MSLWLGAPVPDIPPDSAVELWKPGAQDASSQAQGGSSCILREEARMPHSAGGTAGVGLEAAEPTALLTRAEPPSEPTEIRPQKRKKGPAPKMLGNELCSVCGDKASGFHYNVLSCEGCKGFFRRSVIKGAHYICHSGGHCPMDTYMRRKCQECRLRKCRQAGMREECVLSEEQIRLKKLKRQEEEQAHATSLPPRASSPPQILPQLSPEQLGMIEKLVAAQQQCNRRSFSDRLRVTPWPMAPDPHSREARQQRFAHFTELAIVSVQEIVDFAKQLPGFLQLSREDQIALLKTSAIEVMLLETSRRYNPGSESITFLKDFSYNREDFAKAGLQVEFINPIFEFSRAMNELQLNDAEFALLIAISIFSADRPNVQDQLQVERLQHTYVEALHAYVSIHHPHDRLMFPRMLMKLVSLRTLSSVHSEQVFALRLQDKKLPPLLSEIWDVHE
The assay can be described thus: Concentration required for half maximal activity was calculated in human nuclear oxysterol receptor liver X receptor-alpha in LiSA. The method, boiled down: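 Human LXRα ligand-binding domain (aa 183-447) with His tag, expressed in E. coli, purified and biotinylated. Protein and biotinylated SRC1 peptide (aa 675-699) were pre-bound to streptavidin-APC and streptavidin-europium. The final mix (10 nM each) was read by TR-FRET at 665 nm after 2-4 h at room temperature. Compounds 1 nM-100 µM; EC50 from half-maximal fluorescence, n = 3, standard error.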

The target of assay [2] is T2, Oxysterols receptor LXR-alpha (Homo sapiens) (UniProt Q13133).
T2 sequence (whole entry): T1 sequence (Q13133 whole entry)
The assay can be described thus: Tested for its ability to activate Liver X receptor-alpha expressed as Relative efficacy determined by maximal increase in relative fluorescence in LiSA. The method, boiled down:
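Human LXRα ligand-binding domain (aa 183-447) with a His tag, expressed in E. coli, biotinylated and coupled to streptavidin-allophycocyanin. A biotinylated SRC1 peptide (aa 675-699) was coupled to streptavidin-europium. Final concentrations: 10 nM protein and peptide in pH 7.5 MOPS buffer, compound 1 nM–100 µM. Incubated 2-4 h at room temperature; time-resolved FRET read at 665 nm. Efficacy is the maximal fluorescence increase relative to 24(S),25-epoxycholesterol.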

Assay [3] has as its target T2, Oxysterols receptor LXR-alpha (Homo sapiens). In words: Tested for its ability to activate Liver X receptor-alpha expressed as Relative efficacy determined by maximal increase in relative fluorescence in LiSA by 100 uM. The method, boiled down:
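TR-FRET ligand-sensing assay of SRC1 peptide recruitment to biotinylated human LXRα LBD (aa 183-447, E. coli), 10 nM each in MOPS/NaF buffer pH 7.5. Run at room temperature for 2-4 h, read at 665 nm. Relative efficacy is the maximal increase in relative fluorescence compared with 24(S),25-epoxycholesterol. Compounds tested up to 100 µM.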

Assay [4] deals with T1, Oxysterols receptor LXR-alpha. In words: Binding affinity towards LXR alpha receptor was determined in a competition binding assay.

As for `CC(C)CCC[C@](C)(O)[C@H]1CC[C@H]2[C@@H]3CC=C4C[C@@H](O)CC[C@]4(C)[C@H]3CC[C@@]21C`, in assay [1], the EC50 (usually the midpoint of the concentration-response curve) is 0.47 µM. Besides, in assay [2], the RE worked out at 1.
On the same counts, the results for `C[C@H](CC[C@@H]1OC1(C)C)[C@H]1CC[C@H]2[C@@H]3CC=C4C[C@@H](O)CC[C@]4(C)[C@H]3CC[C@]12C` [24(S),25-EPOXYCHOLESTEROL] are 0.46 µM and 1.
In assay [2], `CC(C)CCC[C@@H](C)[C@H]1CC[C@H]2[C@@H]3CC=C4C[C@@H](O)CC[C@]4(C)[C@H]3CC[C@]12C` had an RE below 0.1.
In the case of `C[C@H](C[C@@H](CO)C(C)(C)O)[C@H]1CC[C@H]2[C@@H]3CC=C4C[C@@H](O)CC[C@]4(C)[C@H]3CC[C@]12C`, the RE in assay [2] is below 0.1.
In the case of `C[C@H](CCC(=O)N(C)C)[C@H]1CC[C@H]2[C@@H]3CC=C4C[C@@H](O)CC[C@]4(C)[C@H]3CC[C@]12C`, the half-maximal effective concentration (EC50) in assay [1] was 0.17 µM. This compound also returned an RE in assay [2] of 1.4.
For `CC(C)C(=O)CC[C@@H](C)[C@H]1CC[C@H]2[C@@H]3CC=C4C[C@@H](O)CC[C@]4(C)[C@H]3CC[C@]12C` the same measures were 0.18 µM and 1.3.
`CC(C)CC[C@H](O)[C@@H](C)[C@H]1CC[C@H]2[C@@H]3CC=C4C[C@@H](O)CC[C@]4(C)[C@H]3CC[C@]12C` registered an RE in assay [3] below 0.1. The Ki (usually the equilibrium dissociation constant of an inhibitor or competing ligand from its target) in assay [4] amounted to 0.18 µM.
Consider `C[C@H](CNC(=O)N(C)C)[C@H]1CC[C@H]2[C@@H]3CC=C4C[C@@H](O)CC[C@]4(C)[C@H]3CC[C@]12C`, for which the RE in assay [2] was below 0.1.
`CC(C)C(=O)NC[C@@H](C)[C@H]1CC[C@H]2[C@@H]3CC=C4C[C@@H](O)CC[C@]4(C)[C@H]3CC[C@]12C`: the RE in assay [2] is below 0.1.
For `C[C@H](CC[C@H]1OC1(C)C)[C@H]1CC[C@H]2[C@@H]3CC=C4C[C@@H](O)CC[C@]4(C)[C@H]3CC[C@]12C`, in assay [1], the EC50 was 0.67 µM. In addition, the RE in assay [2] was 1.
As for `CC(C)C[C@H](O)C[C@@H](C)[C@H]1CC[C@H]2[C@@H]3CC=C4C[C@@H](O)CC[C@]4(C)[C@H]3CC[C@]12C`, the EC50 in assay [1] is 5.9 µM. Also, the RE in assay [2] was determined as 0.7.
For the compound `CC(C)C[C@@H](O)C[C@@H](C)[C@H]1CC[C@H]2[C@@H]3CC=C4C[C@@H](O)CC[C@]4(C)[C@H]3CC[C@]12C`, the RE in assay [2] was below 0.1.
As to `COC(=O)CC[C@@H](C)[C@H]1CC[C@H]2[C@@H]3CC=C4C[C@@H](O)CC[C@]4(C)[C@H]3CC[C@]12C`, the concentration for a half-maximal effect (EC50) in assay [1] is 0.105 µM. In assay [2], this compound showed an RE of 1.1.
`CC(C)[C@H](O)CC[C@@H](C)[C@H]1CC[C@H]2[C@@H]3CC=C4C[C@@H](O)CC[C@]4(C)[C@H]3CC[C@]12C`: the EC50 in assay [1] is 0.22 µM. Moreover, in assay [2], the RE was 0.85.
Turning to `CNC(=O)CC[C@@H](C)[C@H]1CC[C@H]2[C@@H]3CC=C4C[C@@H](O)CC[C@]4(C)[C@H]3CC[C@]12C`, the half-maximal effective concentration (EC50) in assay [1] was 0.72 µM. The same compound came in with an RE in assay [2] of 0.55.
For `CC(C)[C@@H](O)CC[C@@H](C)[C@H]1CC[C@H]2[C@@H]3CC=C4C[C@@H](O)CC[C@]4(C)[C@H]3CC[C@]12C` the same measures were 0.13 µM and 1.
For `CC(C)CC[C@@H](O)[C@@H](C)[C@H]1CC[C@H]2[C@@H]3CC=C4C[C@@H](O)CC[C@]4(C)[C@H]3CC[C@]12C` [22(R)-HYDROXYCHOLESTEROL] the same measures were 0.325 µM and 0.85.
As to `C[C@H](CCC(=O)O)[C@H]1CC[C@H]2[C@@H]3CC=C4C[C@@H](O)CC[C@]4(C)[C@H]3CC[C@]12C`, the concentration for a half-maximal effect (EC50) in assay [1] was 3 µM. The RE in assay [2] was 0.2.
Consider `C[C@@H](CO)CCC[C@@H](C)[C@H]1CC[C@H]2[C@@H]3CC=C4C[C@@H](O)CC[C@]4(C)[C@H]3CC[C@]12C`, for which the EC50 in assay [1] is 0.25 µM. The compound further displayed an RE in assay [2] of 0.3.
For `C[C@H](CCCC(C)(C)O)[C@H]1CC[C@H]2[C@@H]3CC=C4C[C@@H](O)CC[C@]4(C)[C@H]3CC[C@]12C` the same measures were 1.16 µM and 0.35.
